Assay results: ChEMBL document CHEMBL1949585, “Design, synthesis and evaluation of telomerase inhibitory, hTERT repressing, and anti-proliferation activities of symmetrical 1,8-disubstituted amidoanthraquinones” (Eur J Med Chem, 2012)

Legend:
[1] = tested on: SF-295; test: Cytotoxicity against human SF295 cells assessed as cell growth at 10 uM relative to control; format: functional; conditions: read-out: Activity
Procedure, shortened: (§1)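 Single-concentration screen in the NCI 60 human tumour cell line panel covering nine cancer types. Values are the mean growth percentage of compound-treated cells, with untreated control cells set as 100%.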

[2] = tested on: SK-MEL-5; test: Cytotoxicity against human SK-MEL-5 cells assessed as cell growth at 10 uM relative to control; format: functional; conditions: read-out: Activity; procedure, shortened: as §1
[3] = tested on: HL-60(TB); test: Cytotoxicity against human HL-60(TB) cells assessed as cell growth at 10 uM relative to control; format: functional; conditions: read-out: Activity
Procedure, shortened: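 Tested in the NCI 60 human tumour cell line panel, covering nine cancer cell types, at a single concentration. The value is the mean growth percentage of treated cells, with untreated control cells taken as 100%.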

[4] = tested on: UACC-62; test: Cytotoxicity against human UACC62 cells assessed as cell growth at 10 uM relative to control; format: functional; conditions: read-out: Activity
Procedure, shortened: (§2)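 Run in the NCI 60-cell human tumour panel. Cells were exposed to 10 µM compound, and growth was given as a percentage of untreated control cells set to 100%.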

[5] = tested on: SK-MEL-28; test: Cytotoxicity against human SK-MEL-28 cells assessed as cell growth at 10 uM relative to control; format: functional; conditions: read-out: Activity; procedure, shortened: as §1
[6] = Inhibition of human TERT expression in H1299 cells at 100 uM after 24 hrs by secreted alkaline phosphatase reporter gene assay relative to control; values are per cent of control; conditions: NCI-H1299
[7] = tested on: ACHN; test: Cytotoxicity against human ACHN cells assessed as cell growth at 10 uM relative to control; format: functional; conditions: read-out: Activity; procedure, shortened: as §1
[8] = tested on: DU-145; test: Cytotoxicity against human DU145 cells assessed as cell growth at 10 uM relative to control; format: functional; conditions: read-out: Activity; procedure, shortened: as §1
[9] = tested on: NCI-H23; test: Cytotoxicity against human NCI-H23 cells assessed as cell growth at 10 uM relative to control; format: functional; conditions: read-out: Activity; procedure, shortened: as §1
[10] = tested on: SF-268; test: Cytotoxicity against human SF268 cells assessed as cell growth at 10 uM relative to control; format: functional; conditions: read-out: Activity; procedure, shortened: as §1
[11] = tested on: MDA-MB-231; test: Cytotoxicity against human MDA-MB-231 cells assessed as cell growth at 10 uM relative to control; format: functional; conditions: read-out: Activity; procedure, shortened: as §1
[12] = tested on: NCI-H522; test: Cytotoxicity against human NCI-H522 cells assessed as cell growth at 10 uM relative to control; format: functional; conditions: read-out: Activity; procedure, shortened: as §1
[13] = tested on: SNB-19; test: Cytotoxicity against human SNB19 cells assessed as cell growth at 10 uM relative to control; format: functional; conditions: read-out: Activity; procedure, shortened: as §2
[14] = tested on: TK-10; test: Cytotoxicity against human TK10 cells assessed as cell growth at 10 uM relative to control; format: functional; conditions: read-out: Activity; procedure, shortened: as §2
[15] = Inhibition of human TERT expression in H1299 cells at 1 uM after 24 hrs by secreted alkaline phosphatase reporter gene assay relative to control; values are per cent of control; conditions: NCI-H1299
[16] = tested on: MCF7; test: Cytotoxicity against human MCF7 cells assessed as cell growth at 10 uM relative to control; format: functional; conditions: read-out: Activity; procedure, shortened: as §1
[17] = Cytotoxicity against human H1299 cells assessed as cell growth at 1 uM after 48 hrs by MTT assay; format: functional; conditions: NCI-H1299, 48 h, read-out: Activity
Procedure, shortened: (§3)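 H1299 non-small lung cancer cells were grown in RPMI 1640 with 10% FBS and penicillin/streptomycin at 37 °C in 5% CO2. About 2×10³ cells were seeded per well and held 24 h, then washed with PBS and given fresh medium. Compound, freshly dissolved in DMSO and diluted in complete medium, was added for 48 h. MTT was read at 550 nm after SDS/DMF lysis at 37 °C for 16 h. Values are from three experiments, untreated = 100%, ±SD.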

[18] = Cytotoxicity against human 786-O cells assessed as cell growth at 10 uM relative to control; format: functional; conditions: 786-0, read-out: Activity; procedure, shortened: as §1
[19] = Inhibition of human TERT expression in H1299 cells at 10 uM after 24 hrs by secreted alkaline phosphatase reporter gene assay relative to control; values are per cent of control; conditions: NCI-H1299
[20] = tested on: NCI/ADR-RES; test: Cytotoxicity against human NCI/ADR-RES cells assessed as cell growth at 10 uM relative to control; format: functional; conditions: read-out: Activity; procedure, shortened: as §1
[21] = tested on: Malme-3M; test: Cytotoxicity against human MALME-3M cells assessed as cell growth at 10 uM relative to control; format: functional; conditions: read-out: Activity; procedure, shortened: as §1
[22] = Cytotoxicity against human Hs 578T cells assessed as cell growth at 10 uM relative to control; format: functional; conditions: read-out: Activity; procedure, shortened: as §1
[23] = tested on: COLO 205; test: Cytotoxicity against human COLO205 cells assessed as cell growth at 10 uM relative to control; format: functional; conditions: read-out: Activity; procedure, shortened: as §1
[24] = Cytotoxicity against human H1299 cells assessed as cell growth at 100 uM after 48 hrs by MTT assay; format: functional; conditions: NCI-H1299, 48 h, read-out: Activity; procedure, shortened: as §3
[25] = tested on: HCT-116; test: Cytotoxicity against human HCT116 cells assessed as cell growth at 10 uM relative to control; format: functional; conditions: read-out: Activity; procedure, shortened: as §1
[26] = tested on: CCRF-CEM; test: Cytotoxicity against human CCRF-CEM cells assessed as cell growth at 10 uM relative to control; format: functional; conditions: read-out: Activity; procedure, shortened: as §1
[27] = tested on: OVCAR-5; test: Cytotoxicity against human OVCAR5 cells assessed as cell growth at 10 uM relative to control; format: functional; conditions: read-out: Activity; procedure, shortened: as §1
[28] = tested on: UO-31; test: Cytotoxicity against human UO31 cells assessed as cell growth at 10 uM relative to control; format: functional; conditions: read-out: Activity; procedure, shortened: as §2
[29] = tested on: NCI-H322M; test: Cytotoxicity against human NCI-H322M cells assessed as cell growth at 10 uM relative to control; format: functional; conditions: read-out: Activity; procedure, shortened: as §1
[30] = tested on: SK-OV-3; test: Cytotoxicity against human SKOV3 cells assessed as cell growth at 10 uM relative to control; format: functional; conditions: read-out: Activity; procedure, shortened: as §1
[31] = tested on: BT-549; test: Cytotoxicity against human BT549 cells assessed as cell growth at 10 uM relative to control; format: functional; conditions: read-out: Activity; procedure, shortened: as §1
[32] = tested on: MOLT-4; test: Cytotoxicity against human MOLT4 cells assessed as cell growth at 10 uM relative to control; format: functional; conditions: read-out: Activity; procedure, shortened: as §1
[33] = tested on: OVCAR-4; test: Cytotoxicity against human OVCAR4 cells assessed as cell growth at 10 uM relative to control; format: functional; conditions: read-out: Activity; procedure, shortened: as §1
[34] = tested on: SNB-75; test: Cytotoxicity against human SNB75 cells assessed as cell growth at 10 uM relative to control; format: functional; conditions: read-out: Activity; procedure, shortened: as §2
[35] = tested on: OVCAR-3; test: Cytotoxicity against human OVCAR3 cells assessed as cell growth at 10 uM relative to control; format: functional; conditions: read-out: Activity; procedure, shortened: as §1
[36] = tested on: A549; test: Cytotoxicity against human A549 cells assessed as cell growth at 10 uM relative to control; format: functional; conditions: read-out: Activity; procedure, shortened: as §1
[37] = tested on: LOX IMVI; test: Cytotoxicity against human LOXIMVI cells assessed as cell growth at 10 uM relative to control; format: functional; conditions: read-out: Activity; procedure, shortened: as §1
[38] = tested on: HCC 2998; test: Cytotoxicity against human HCC2998 cells assessed as cell growth at 10 uM relative to control; format: functional; conditions: read-out: Activity; procedure, shortened: as §1
[39] = tested on: UACC-257; test: Cytotoxicity against human UACC257 cells assessed as cell growth at 10 uM relative to control; format: functional; conditions: read-out: Activity; procedure, shortened: as §2
[40] = tested on: SK-MEL-2; test: Cytotoxicity against human SK-MEL-2 cells assessed as cell growth at 10 uM relative to control; format: functional; conditions: read-out: Activity; procedure, shortened: as §1
[41] = tested on: CAKI-1; test: Cytotoxicity against human CAKI-1 cells assessed as cell growth at 10 uM relative to control; format: functional; conditions: read-out: Activity; procedure, shortened: as §1
[42] = tested on: SW-620; test: Cytotoxicity against human SW620 cells assessed as cell growth at 10 uM relative to control; format: functional; conditions: read-out: Activity; procedure, shortened: as §2
[43] = Cytotoxicity against human H1299 cells assessed as cell growth at 10 uM after 48 hrs by MTT assay; format: functional; conditions: NCI-H1299, 48 h, read-out: Activity; procedure, shortened: as §3

CCN(CC)CC(=O)Nc1cccc2c1C(=O)c1c(NC(=O)CN(CC)CC)cccc1C2=O
growth at 10 µM [1]: 88.9%
growth at 10 µM [2]: 101%
growth at 10 µM [3]: 94.7%
growth at 10 µM [4]: 93.5%
growth at 10 µM [5]: 117%
level, % of control [6]: 42%
growth at 10 µM [7]: 91.9%
growth at 10 µM [8]: 137%
growth at 10 µM [9]: 97.1%
growth at 10 µM [10]: 138%
growth at 10 µM [11]: 91.2%
growth at 10 µM [12]: 88%
growth at 10 µM [13]: 94.1%
growth at 10 µM [14]: 105%
level, % of control [15]: 86%
growth at 10 µM [16]: 88.7%
growth at 1 µM [17]: 86%
growth at 10 µM [18]: 86.4%
level, % of control [19]: 84%
growth at 10 µM [20]: 101%
growth at 10 µM [21]: 112%
growth at 10 µM [22]: 111%
growth at 10 µM [23]: 114%
growth at 100 µM [24]: 50%
growth at 10 µM [25]: 84.2%
growth at 10 µM [26]: 84.6%
growth at 10 µM [27]: 101%
growth at 10 µM [28]: 87.3%
growth at 10 µM [29]: 93.8%
growth at 10 µM [30]: 103%
growth at 10 µM [31]: 97.4%
growth at 10 µM [32]: 91.2%
growth at 10 µM [33]: 91.3%
growth at 10 µM [34]: 81.7%
growth at 10 µM [35]: 161%
growth at 10 µM [36]: 91.7%
growth at 10 µM [37]: 89.3%
growth at 10 µM [38]: 103%
growth at 10 µM [39]: 105%
growth at 10 µM [40]: 84%
growth at 10 µM [41]: 88.3%
growth at 10 µM [42]: 104%
growth at 10 µM [43]: 78%

COC(=O)CNCC(=O)Nc1cccc2c1C(=O)c1c(NC(=O)CNCC(=O)OC)cccc1C2=O
growth at 10 µM [1]: 97.2%
growth at 10 µM [2]: 94.3%
growth at 10 µM [3]: 107%
growth at 10 µM [4]: 90.3%
growth at 10 µM [5]: 127%
level, % of control [6]: 12%
growth at 10 µM [7]: 90.7%
growth at 10 µM [8]: 107%
growth at 10 µM [9]: 95.2%
growth at 10 µM [10]: 100%
growth at 10 µM [11]: 90.2%
growth at 10 µM [12]: 96.8%
growth at 10 µM [13]: 95.3%
growth at 10 µM [14]: 84.9%
level, % of control [15]: 111%
growth at 10 µM [16]: 89.5%
growth at 1 µM [17]: 84%
growth at 10 µM [18]: 103%
level, % of control [19]: 93%
growth at 10 µM [20]: 92.9%
growth at 10 µM [21]: 102%
growth at 10 µM [22]: 104%
growth at 10 µM [23]: 102%
growth at 100 µM [24]: 68%
growth at 10 µM [25]: 96.4%
growth at 10 µM [26]: 64.4%
growth at 10 µM [27]: 106%
growth at 10 µM [28]: 88.9%
growth at 10 µM [29]: 94.5%
growth at 10 µM [30]: 104%
growth at 10 µM [31]: 99.9%
growth at 10 µM [32]: 83.8%
growth at 10 µM [33]: 87.7%
growth at 10 µM [34]: 89.9%
growth at 10 µM [35]: 89.9%
growth at 10 µM [36]: 94.3%
growth at 10 µM [37]: 88.2%
growth at 10 µM [38]: 106%
growth at 10 µM [39]: 92.4%
growth at 10 µM [40]: 107%
growth at 10 µM [41]: 83.8%
growth at 10 µM [42]: 109%
growth at 10 µM [43]: 86%
